Assay results taken from ChEMBL document CHEMBL1127730, “Bicyclic hydantoins with a bridgehead nitrogen. Comparison of anticonvulsant activities with binding to the neuronal voltage-dependent sodium channel” (J Med Chem, 1994).
Activity calls are given as the source filed them. The rule behind the calls is not given here.

How the values were obtained:
[1] = Partition coefficient (logP); type: physicochemical; conditions: octanol/water
Method in brief: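 Calculated rather than measured: the parent-structure log P value is summed with π contributions for the substituents. Both sets of constants come from published tables.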

[2] = target: Sodium channel alpha subunits; brain (Types I, II, III) (Rattus norvegicus, UniProt P04775+P04774+P08104); assay: Inhibition of binding to sodium channel of rat cerebral cortex; type: tissue-based
Method in brief: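 Rat cerebral cortex synaptosomes (~1 mg protein) incubated 40 min at 25 °C with 10 nM [3H]BTX-B, 50 μg/mL scorpion venom and test compound at seven concentrations. Filtration, ice-cold buffer washes, scintillation counting. Nonspecific binding defined with 300 μM veratridine. Triplicate runs with 40 μM DPH control tube. IC50 by Probit analysis, excluding doses giving <10% or >90% inhibition.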

Mus musculus [3] = assay: Number of animals protected or toxic compared to number tested rotarod test in Phase-I by intraperitoneal administration in mice; 4/4; type: functional
Method in brief: (§1)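 Mice dosed ip and tested 30 min later. Phase I screen is qualitative: maximal electroshock and subcutaneous metrazol (scMet) seizure tests, plus a rotorod test for neurotoxicity. Reported as the best active dose in mg/kg, with animals protected (or toxic) over the number tested. Run by the NINDS Antiepileptic Drug Development Program.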

Mus musculus [4] = assay: Number of animals protected or toxic compared to number tested in subcutaneous administration in mice; 4/4; type: functional; method in brief: as §1
Mus musculus [5] = assay: Number of animals protected or toxic compared to number tested maximal electric shock (MES) method in Phase-I by intraperitoneal administration in mice; 1/1; type: functional; method in brief: as §1
Mus musculus [6] = assay: Anticonvulsant activity was measured as inhibition of convulsions by maximal electric shock (MES) method in Phase-I by intraperitoneal administration in mice; type: functional; method in brief: as §1
Mus musculus [7] = assay: Anticonvulsant activity was measured as inhibition of convulsions by rotarod test in Phase-I by intraperitoneal administration in mice; type: functional; method in brief: as §1
Mus musculus [8] = assay: Anticonvulsant activity was measured as inhibition of convulsions by subcutaneous administration in mice; type: functional; method in brief: as §1
Mus musculus [9] = assay: Anticonvulsant activity was measured by maximal electric shock (MES) method in Phase -II by intraperitoneal administration in mice; type: functional; conditions: ip
Method in brief: (§2)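 Phase II quantification in mice dosed ip: ED50 against maximal electroshock seizures and rotorod neurotoxic TD50, both in mg/kg. The 95% confidence intervals are given in brackets. Run by the NINDS Antiepileptic Drug Development Program.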

Mus musculus [10] = assay: Time taken for measure Anticonvulsant activity in Phase -II by intraperitoneal administration in mice; type: functional
Mus musculus [11] = assay: Anticonvulsant activity was measured by rotarod test in Phase -II by intraperitoneal administration in mice; type: functional; conditions: ip; method in brief: as §2
Mus musculus [12] = assay: Number of animals protected or toxic compared to number tested in subcutaneous administration in mice; 3/4; type: functional, organism-based; method in brief: as §1
Mus musculus [13] = assay: Number of animals protected or toxic compared to number tested maximal electric shock (MES) method in Phase-I by intraperitoneal administration in mice; 3/3; type: functional; method in brief: as §1
Mus musculus [14] = assay: Number of animals protected or toxic compared to number tested in subcutaneous administration in mice; 1/1; type: functional; method in brief: as §1
Mus musculus [15] = assay: Number of animals protected or toxic compared to number tested maximal electric shock (MES) method in Phase-I by intraperitoneal administration in mice; 1/3; type: functional; method in brief: as §1
Mus musculus [16] = assay: Number of animals protected or toxic compared to number tested rotarod test in Phase-I by intraperitoneal administration in mice; 8/8; type: functional, organism-based; method in brief: as §1
Mus musculus [17] = assay: Number of animals protected or toxic compared to number tested rotarod test in Phase-I by intraperitoneal administration in mice; 1/4; type: functional; method in brief: as §1

Structure (SMILES) | logP [1] | IC50 [2] [µM] | Activity (Mus musculus [3]) | Activity (Mus musculus [4]) | Activity (Mus musculus [5]) | Activity (Mus musculus [6]) [mg/kg] | Activity (Mus musculus [7]) [mg/kg] | Activity (Mus musculus [8]) [mg/kg] | ED50 (Mus musculus [9]) [mg/kg] | Time (Mus musculus [10]) [h] | TD50 (Mus musculus [11]) [mg/kg] | Activity (Mus musculus [12]) | Activity (Mus musculus [13]) | Activity (Mus musculus [14]) | Activity (Mus musculus [15]) | Activity (Mus musculus [16]) | Activity (Mus musculus [17])
CCCCC1(c2ccccc2)NC(=O)N(C)C1=O (stereo not drawn) | 3.01 | 285 |  |  |  |  |  |  |  |  |  |  |  |  |  |  | 
CCCCCC1(c2ccccc2)NC(=O)NC1=O (stereo not drawn) | 2.96 | 39 |  |  |  |  |  |  |  |  |  |  |  |  |  |  | 
CCCC1(c2ccccc2)NC(=O)NC1=O (stereo not drawn) | 1.96 | 162 | 4 | 4 | 1 | 30 | 100 | 100 | 25 | 1 | 85 |  |  |  |  |  | 
CN1C(=O)OC(C)(C)C1=O [TRIMETHADIONE] | -0.37 | > 1000 |  |  |  |  |  |  |  | 1 | 810 |  |  |  |  |  | 
O=C1NC2(c3ccccc3)CCCCN1C2=O (stereo not drawn) | 2.01 | 700 | Active |  |  | 100 | 300 | 100 |  |  |  | Weak activity | 3 |  |  |  | 
O=C1O[C@@]2(c3ccccc3)CCCCN1C2=O | 2.65 |  |  |  |  | >300 | >300 | 300 |  |  |  |  |  | 1 |  |  | 
O=C1NC(=O)C(c2ccccc2)(c2ccccc2)N1 [PHENYTOIN] | 2.46 |  |  |  |  |  |  |  | 10 | 2 |  |  |  |  |  |  | 
NC(=O)C1(c2ccccc2)CCCCCNC1=O (stereo not drawn) |  |  | 4 | 4 |  | 100 | 300 | 300 |  |  |  |  |  |  | 1 |  | 
CCCCC1(c2ccccc2)NC(=O)NC1=O (stereo not drawn) | 2.46 | 103 |  |  |  |  |  |  |  |  |  |  |  |  |  |  | 
O=C1OC2(c3ccccc3)CCCCCN1C2=O (stereo not drawn) | 3.05 | 160 |  |  |  | 100 | 100 | 100 | 66 | 0.25 | 147 |  | 3 | Active |  | Active | 
CCC1(c2ccccc2)OC(=O)N(C)C1=O (stereo not drawn) | 2.65 |  |  |  | 1 | 300 | 300 | 30 |  | 0.5 | 504 |  |  | 1 |  |  | 1
O=C1NC2(c3ccccc3)CCCCCN1C2=O (stereo not drawn) | 2.51 | 427 | 4 |  |  | 100 | 300 | >300 | 86 | 0.25 | 124 |  | 3 |  |  |  | 
